Values joined by “and” are separate entries in the source; they are usually repeats but may differ in a detail not shown here. Equal entries are not always repeated.
Tested on: U2OS
Assay: Multiplex assay against U2OS
Type: toxicity, cell-based
Settings: human
Outline: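 Phenotypes for tubulin, mitochondrial mass and membrane permeability are expressed as per cents of healthy-nucleus cells. Cells were stained live at seeding with Hoechst33342, BioTracker Green Microtubule Cytoskeleton Dye, MitoTracker Red and Annexin V Alexa Fluor 680, then imaged after compound addition on a CQ1 microscope at 37°C and 5% CO2. Machine-learning gating in CellPathfinder separated Hoechst high-intensity objects from normal cells, divided normal cells by nuclear state (healthy, pyknosed, fragmented) and divided pyknosed cells into mitotic or apoptotic.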

[1] = 12 h, 10 µM, compound concentration 10 uM
[2] = 24 h, 10 µM, compound concentration 10 uM
[3] = 48 h, 10 µM, compound concentration 10 uM
[4] = 12 h, 1 µM, compound concentration 1 uM
[5] = 24 h, 1 µM, compound concentration 1 uM
[6] = 48 h, 1 µM, compound concentration 1 uM

CC(=O)O[C@H]1C(=O)[C@@]2(C)[C@H]([C@H](OC(=O)c3ccccc3)[C@]3(O)C[C@H](OC(=O)[C@H](O)[C@@H](NC(=O)c4ccccc4)c4ccccc4)C(C)=C1C3(C)C)[C@]1(OC(C)=O)CO[C@@H]1C[C@@H]2O [PACLITAXEL]
Population Apoptotic (%) [1]: 64% and 71% | Population Fragmented Nuclei (%) [1]: 28% and 16% | Population Healthy Nuclei (%) [1]: 46% and 60% | Population Hoechst High Intensity Objects (%) [1]: 8% and 3% | Population Membrane Permeable-Phenotype (%) [1]: 23% and 10% | Population Mitochondria Different-Phenotype (%) [1]: 25% and 30% | Population Mitotic Cells (%) [1]: 35% and 28% | Population Normal (%) [1]: 91% and 96% | Population Pyknosed Nuclei (%) [1]: 24% and 23% | Population Tubulin-Different-Phenotype (%) [1]: 16% and 14% | Total Cell Count [1]: 200 and 94 | Population Apoptotic (%) [2]: 69% and 58% | Population Fragmented Nuclei (%) [2]: 33% and 25% | Population Healthy Nuclei (%) [2]: 36% and 48% | Population Hoechst High Intensity Objects (%) [2]: 4% | Population Membrane Permeable-Phenotype (%) [2]: 21% and 15% | Population Mitochondria Different-Phenotype (%) [2]: 44% and 34% | Population Mitotic Cells (%) [2]: 30% and 41% | Population Normal (%) [2]: 95% | Population Pyknosed Nuclei (%) [2]: 29% and 26% | Population Tubulin-Different-Phenotype (%) [2]: 13% and 18% | Total Cell Count [2]: 198 and 95 | Population Apoptotic (%) [3]: 76% and 70% | Population Fragmented Nuclei (%) [3]: 35% and 27% | Population Healthy Nuclei (%) [3]: 30% and 31% | Population Hoechst High Intensity Objects (%) [3]: 12% and 8% | Population Membrane Permeable-Phenotype (%) [3]: 27% and 14% | Population Mitochondria Different-Phenotype (%) [3]: 29% and 50% | Population Mitotic Cells (%) [3]: 23% and 29% | Population Normal (%) [3]: 87% and 91% | Population Pyknosed Nuclei (%) [3]: 33% and 41% | Population Tubulin-Different-Phenotype (%) [3]: 16% and 25% | Total Cell Count [3]: 203 and 98

CCCN1CCC[C@@H]2Cc3n[nH]cc3C[C@H]21.Cl [QUINPIROLE HYDROCHLORIDE]
Population Apoptotic (%) [4]: 71% and 61% | Population Fragmented Nuclei (%) [4]: 31% and 21% | Population Healthy Nuclei (%) [4]: 60% and 67% | Population Hoechst High Intensity Objects (%) [4]: 2% and 0% | Population Membrane Permeable-Phenotype (%) [4]: 7% and 2% | Population Mitochondria Different-Phenotype (%) [4]: 1% | Population Mitotic Cells (%) [4]: 28% and 38% | Population Normal (%) [4]: 97% and 100% | Population Pyknosed Nuclei (%) [4]: 8% and 11% | Population Tubulin-Different-Phenotype (%) [4]: 3% and 2% | Total Cell Count [4]: 265 and 118 | Population Apoptotic (%) [1]: 58% and 100% | Population Fragmented Nuclei (%) [1]: 19% and 9% | Population Healthy Nuclei (%) [1]: 72% and 85% | Population Hoechst High Intensity Objects (%) [1]: 1% and 2% | Population Membrane Permeable-Phenotype (%) [1]: 2% and 6% | Population Mitochondria Different-Phenotype (%) [1]: 0% and 5% | Population Normal (%) [1]: 98% and 97% | Population Pyknosed Nuclei (%) [1]: 7% and 4% | Population Tubulin-Different-Phenotype (%) [1]: 1% and 2% | Total Cell Count [1]: 228 and 126 | Population Apoptotic (%) [5]: 68% and 77% | Population Fragmented Nuclei (%) [5]: 27% and 18% | Population Healthy Nuclei (%) [5]: 64% and 68% | Population Hoechst High Intensity Objects (%) [5]: 1% and 0% | Population Membrane Permeable-Phenotype (%) [5]: 4% | Population Mitochondria Different-Phenotype (%) [5]: 3% and 4% | Population Mitotic Cells (%) [5]: 31% and 22% | Population Normal (%) [5]: 98% and 100% | Population Pyknosed Nuclei (%) [5]: 7% and 13% | Population Tubulin-Different-Phenotype (%) [5]: 3% and 4% | Total Cell Count [5]: 299 and 138 | Population Apoptotic (%) [2]: 88% and 92% | Population Fragmented Nuclei (%) [2]: 13% and 9% | Population Healthy Nuclei (%) [2]: 80% and 82% | Population Hoechst High Intensity Objects (%) [2]: 2% and 0% | Population Membrane Permeable-Phenotype (%) [2]: 2% and 0% | Population Mitochondria Different-Phenotype (%) [2]: 0% and 1% | Population Mitotic Cells (%) [2]: 11% and 7% | Population Normal (%) [2]: 97% and 99% | Population Pyknosed Nuclei (%) [2]: 6% and 8% | Population Tubulin-Different-Phenotype (%) [2]: 1% and 0% | Total Cell Count [2]: 281 and 163 | Population Apoptotic (%) [6]: 75% and 78% | Population Fragmented Nuclei (%) [6]: 19% and 17% | Population Healthy Nuclei (%) [6]: 74% and 69% | Population Hoechst High Intensity Objects (%) [6]: 1% and 3% | Population Membrane Permeable-Phenotype (%) [6]: 4% | Population Mitochondria Different-Phenotype (%) [6]: 1% and 5% | Population Mitotic Cells (%) [6]: 25% and 21% | Population Normal (%) [6]: 98% and 96% | Population Pyknosed Nuclei (%) [6]: 6% and 13% | Population Tubulin-Different-Phenotype (%) [6]: 2% | Total Cell Count [6]: 425 and 180 | Population Apoptotic (%) [3]: 86% and 91% | Population Fragmented Nuclei (%) [3]: 11% and 12% | Population Healthy Nuclei (%) [3]: 78% | Population Hoechst High Intensity Objects (%) [3]: 3% and 1% | Population Membrane Permeable-Phenotype (%) [3]: 4% and 6% | Population Mitochondria Different-Phenotype (%) [3]: 1% and 4% | Population Mitotic Cells (%) [3]: 13% and 8% | Population Normal (%) [3]: 96% and 98% | Population Pyknosed Nuclei (%) [3]: 9% | Population Tubulin-Different-Phenotype (%) [3]: 3% and 2% | Total Cell Count [3]: 386 and 251

Source: ChEMBL document CHEMBL5724801, “EUbOPEN Chemogenomics Library - Multiplex” (2024)
